From ChEMBL document CHEMBL4330057, “Second generation of diazachrysenes: Protection of Ebola virus infected mice and mechanism of action” (Eur J Med Chem, 2019)
Active and inactive are the calls of the source. The rule behind the calls is not given here.

Columns and labels:
[1] = Selectivity index, ratio of CC50 for human HeLa cells to EC50 for Ebolavirus H. sapiens-wt/1995/Kikwit-9510621 infected in human HeLa cells; format: toxicity, cell-based; details: read-out: Ratio CC50/EC50
Ebolavirus [2] = assay: Antiviral activity against Ebolavirus H. sapiens-wt/1995/Kikwit-9510621 infected in human HeLa cells assessed as inhibition of viral infection pretreated for 2 hrs followed by viral infection and measured after 48 hrs by EboV GP immunostaining based high content imaging analysis; format: functional, organism-based
[3] = Cytotoxicity against human HeLa cells after 2 hrs by high content imaging analysis; format: cell-based
Ebolavirus [4] = assay: Antiviral activity against Ebolavirus infected in mouse assessed as protection against viral infection at 30 mg/kg/day relative to control; format: functional
Ebolavirus [5] = assay: Antiviral activity against Ebolavirus; format: functional, organism-based; details: Orthoebolavirus
[6] = Clearance in human liver microsomes after 1 hr; format: ADME, Microsome; details: read-out: CLH
Method in brief: (§1)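 Substrate depletion with mouse or human liver microsomes, 1 h at 37 °C. Clearance (μL/min/mg) and half-life derived.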

Cytochrome P450 3A4 [7] = biological target: T1, Cytochrome P450 3A4 (Homo sapiens, UniProt P08684); assay: Inhibition of CYP3A4 (unknown origin) using 7-benzyloxy-4-trifluoromethylcoumarin as substrate; format: ADME
T1 sequence (P08684 whole entry): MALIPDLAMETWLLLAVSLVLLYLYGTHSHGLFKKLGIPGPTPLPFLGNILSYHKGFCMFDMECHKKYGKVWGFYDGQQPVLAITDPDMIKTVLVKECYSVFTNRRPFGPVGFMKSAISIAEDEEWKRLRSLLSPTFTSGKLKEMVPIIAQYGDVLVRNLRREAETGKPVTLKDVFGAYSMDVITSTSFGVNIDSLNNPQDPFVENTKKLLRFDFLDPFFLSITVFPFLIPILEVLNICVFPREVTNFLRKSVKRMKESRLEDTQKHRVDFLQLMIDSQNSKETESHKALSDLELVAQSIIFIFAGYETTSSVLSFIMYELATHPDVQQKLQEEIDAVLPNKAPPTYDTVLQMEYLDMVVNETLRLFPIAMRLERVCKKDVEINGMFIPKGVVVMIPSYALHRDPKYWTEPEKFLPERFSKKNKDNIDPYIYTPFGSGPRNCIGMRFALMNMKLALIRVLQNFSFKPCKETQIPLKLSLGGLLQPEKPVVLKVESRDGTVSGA
Method in brief: (§2)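 CYP IC50 was taken from the net fluorescent signal after incubation at 37 °C for a set time with active cytochrome P450 enzyme and a fluorescent probe substrate.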

Zaire ebolavirus [8] = assay: Antiviral activity against VSV pseudotyped Ebolavirus Mayinga expressing GFP infected in human HeLa cells assessed as inhibition of viral infection up to 50 uM pre-incubated for 2 hrs followed by viral infection and measured after 8 hrs by high content imaging analysis; format: functional, organism-based; details: 1976
Method in brief: (§3)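 HeLa cells pretreated 2 h with compound, then infected with rVSV-EBOV-GP-GFP (8 h) or VSV-GFP (6 h), and stained with Cell Mask Deep Red. Relative inhibition = 1 minus (% GFP-expressing cells normalised to mock). Mean ± SD of three replicates, representative of three independent experiments.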

Cytochrome P450 2D6 = Cytochrome P450 2D6 (Homo sapiens, UniProt P10635); assay: Inhibition of CYP2D6 (unknown origin) using 3-(2-(N, N-Diethyl-N-methylamino)ethyl)-7-Methoxy-4-Methylcoumarin as substrate; format: ADME; details: read-out: INH; method in brief: as §2
Sequence of Cytochrome P450 2D6 (P10635 whole entry): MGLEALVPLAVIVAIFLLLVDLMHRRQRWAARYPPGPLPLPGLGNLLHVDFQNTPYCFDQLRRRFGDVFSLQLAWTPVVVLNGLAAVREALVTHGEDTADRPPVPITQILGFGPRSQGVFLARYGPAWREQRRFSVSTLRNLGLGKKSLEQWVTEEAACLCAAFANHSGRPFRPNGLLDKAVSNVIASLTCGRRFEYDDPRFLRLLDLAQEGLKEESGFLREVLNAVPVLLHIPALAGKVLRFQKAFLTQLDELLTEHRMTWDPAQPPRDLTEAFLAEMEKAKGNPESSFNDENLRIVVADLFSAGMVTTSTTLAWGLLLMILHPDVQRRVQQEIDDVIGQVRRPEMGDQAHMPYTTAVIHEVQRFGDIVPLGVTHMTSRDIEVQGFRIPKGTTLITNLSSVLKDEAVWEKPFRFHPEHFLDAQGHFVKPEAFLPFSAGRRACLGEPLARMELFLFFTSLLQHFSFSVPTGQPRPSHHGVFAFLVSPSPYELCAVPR

[9] = Stability in plasma (unknown origin) after 1 hr at 37 degC; format: ADME, cell-free; details: read-out: Stability
Method in brief: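 Compound was incubated in plasma for 1 h at 37 °C, and the percent remaining was reported.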

[10] = Clearance in mouse liver microsomes after 1 hr; format: ADME, Microsome; details: read-out: CLH; method in brief: as §1
Cytochrome P450 3A4 [11] = biological target: T1, Cytochrome P450 3A4; assay: Inhibition of CYP3A4 (unknown origin) using 7-benzyloxyquinoline as substrate; format: ADME; method in brief: as §2
[12] = Solubility of the compound in deionized water; format: physicochemical
[13] = Solubility of the compound in pH 7.4 buffer by laser nephelometric method; format: physicochemical
Method in brief: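 Solubility at pH 7.4 was measured by laser nephelometry (light scattering), in triplicate.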

[14] = Half life in human liver microsomes; format: ADME, Microsome; method in brief: as §1
[15] = test system: Vesicular stomatitis virus; assay: Antiviral activity against VSV expressing GFP infected in human HeLa cells assessed as inhibition of viral infection at 2 uM pre-incubated for 2 hrs followed by viral infection and measured after 6 hrs by cell mask deep red staining based assay; format: functional, organism-based; method in brief: as §3
[16] = test system: Vesicular stomatitis virus; assay: Antiviral activity against VSV expressing GFP infected in human HeLa cells assessed as inhibition of viral infection at 50 uM pre-incubated for 2 hrs followed by viral infection and measured after 6 hrs by cell mask deep red staining based assay; format: functional, organism-based; method in brief: as §3
Cytochrome P450 3A4 [17] = biological target: T1, Cytochrome P450 3A4; assay: Inhibition of CYP3A4 (unknown origin) using dibenzylfluorescein as substrate; format: ADME; method in brief: as §2
[18] = test system: Vesicular stomatitis virus; assay: Antiviral activity against VSV expressing GFP infected in human HeLa cells assessed as inhibition of viral infection at 0.1 uM pre-incubated for 2 hrs followed by viral infection and measured after 6 hrs by cell mask deep red staining based assay; format: functional, organism-based; method in brief: as §3
Zaire ebolavirus [19] = assay: Antiviral activity against Ebolavirus Mayinga infected in Balb/c mouse assessed as protection against viral infection by measuring host survival at 10 mg/kg, ip administered 2 hrs prior to viral infection daily for 6 days and measured for 14 days relative to control; format: functional, 1976
Zaire ebolavirus [20] = assay: Antiviral activity against VSV pseudotyped Ebolavirus Mayinga expressing GFP infected in human HeLa cells assessed as inhibition of viral infection at 2 uM pre-incubated for 2 hrs followed by viral infection and measured after 8 hrs by cell mask deep red staining based assay; format: functional, organism-based; details: 1976; method in brief: as §3
Cytochrome P450 2C19 = Cytochrome P450 2C19 (Homo sapiens, UniProt P33261); assay: Inhibition of CYP2C19 (unknown origin) using CEC as substrate; format: ADME; method in brief: as §2
Sequence of Cytochrome P450 2C19 (P33261 whole entry): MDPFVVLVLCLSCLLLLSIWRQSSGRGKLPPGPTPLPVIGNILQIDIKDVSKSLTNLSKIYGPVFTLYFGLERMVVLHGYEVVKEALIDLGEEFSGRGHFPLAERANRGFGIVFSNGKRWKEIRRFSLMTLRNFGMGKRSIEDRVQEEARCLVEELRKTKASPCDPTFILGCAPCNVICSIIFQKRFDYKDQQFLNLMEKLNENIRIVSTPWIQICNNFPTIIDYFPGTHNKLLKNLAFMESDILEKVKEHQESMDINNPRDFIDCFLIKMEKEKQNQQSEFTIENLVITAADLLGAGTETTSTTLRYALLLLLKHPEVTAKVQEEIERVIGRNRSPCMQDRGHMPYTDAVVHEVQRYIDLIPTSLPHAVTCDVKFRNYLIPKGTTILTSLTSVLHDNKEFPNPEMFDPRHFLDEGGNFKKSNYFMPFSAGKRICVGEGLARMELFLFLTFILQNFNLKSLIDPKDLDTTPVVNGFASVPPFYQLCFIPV

[21] = Half life in mouse liver microsomes; format: ADME, Microsome; method in brief: as §1
HeLa [22] = assay: Induction of lysosomotropism in human HeLa cells infected with Ebolavirus assessed as increase in fluorescence intensity of acid compartments at 10 uM for 1 hr by Lysosensor DND189 staining based assay; format: functional, cell-based
Method in brief: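 HeLa cells were pretreated 1 h with compound (Bafilomycin A1 at 0.01 μM as acidification control), then stained with LysoSensor DND 189 for 10 min and washed. Live imaging at Ex/Em 443/505 nm. Fluorescence intensity per area was quantified by image analysis. Eight wells per point, about 3000 cells/well, mean ± SD, three independent experiments.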

[23] = biological target: Cathepsin B (Homo sapiens) (UniProt P07858); assay: Inhibition of cathepsin B activity in human HeLa cells at 10 uM after 12 hrs by magic red substrate based fluorescence assay; format: cell-based
Method in brief: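 HeLa cells were exposed to compound for 12 h, then given the Magic Red cathepsin B peptide reporter, washed, and imaged at Ex/Em 590/630. Total intensity and average area of red fluorescence were scored by high-content analysis. Eight wells per point, about 3000 cells/well, mean ± SD, three independent experiments.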

Zaire ebolavirus [24] = assay: Antiviral activity against VSV pseudotyped Ebolavirus Mayinga expressing GFP infected in human HeLa cells assessed as inhibition of viral infection at 10 uM pre-incubated for 2 hrs followed by viral infection and measured after 8 hrs by cell mask deep red staining based assay; format: functional, organism-based; details: 1976; method in brief: as §3
HeLa [25] = assay: Induction of lysosomotropism in human HeLa cells infected with Ebolavirus assessed as increase in lysosome concentration in juxtanuclear region at 10 uM for 2 hrs by acridine orange staining based assay; format: functional, cell-based
Method in brief: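 HeLa cells were pretreated with compound for 2 h, then given acridine orange for 30 min and washed. Red AO fluorescence in acidic compartments was imaged, and total intensity and average area were scored by high-content imaging. Eight wells per point, about 3000 cells/well, mean ± SD, representative of three independent experiments.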

Ebolavirus [26] = assay: Antiviral activity against Ebolavirus infected in mouse assessed as protection against viral infection at 300 mg/kg/day relative to control; format: functional
Ebolavirus [27] = assay: Antiviral activity against Ebolavirus infected in mouse assessed as protection against viral infection at 24 mg/kg/day relative to control; format: functional
Ebolavirus [28] = assay: Antiviral activity against Ebolavirus infected in mouse assessed as protection against viral infection at 20 mg/kg/day relative to control; format: functional
[29] = Orthoebolavirus, H. sapiens-wt/1995/Kikwit-9510621, HeLa
[30] = Orthoebolavirus, H. sapiens-wt/1995/Kikwit-9510621, HeLa, read-out: EC50

CN(C)CCOCCNc1ccnc2c1ccc1c2ccc2c(NCCOCCN(C)C)ccnc21
selectivity ratio [1]: 2
EC90 (Ebolavirus [2]; [29]): 6.74 µM
EC50 (Ebolavirus [2]; [30]): 3.53 µM
CC50 at 2 h [3]: 7 µM

NC(=O)c1nc(F)cnc1O
Activity (Ebolavirus [4]): 100%
EC50 (Ebolavirus [5]): 67 µM

CCN(CC)CCCC(C)Nc1ccnc2c(NC(C)CCCN(CC)CC)ccnc12 (stereo not given)
microsomal CLint [6]: < 23 µL/min/mg
selectivity ratio [1]: > 13
INH (Cytochrome P450 3A4 [7]): > 10 µM
Activity (Zaire ebolavirus [8]): Active
IC50 (Cytochrome P450 2D6): 8 µM
EC90 (Ebolavirus [2]; [29]): 4.73 µM
EC50 (Ebolavirus [2]; [30]): 0.78 µM
remaining at 1 h [9]: > 85%
CC50 at 2 h [3]: > 10 µM
microsomal CLint [10]: 32.9 µL/min/mg
INH (Cytochrome P450 3A4 [11]): > 10 µM
solubility [12]: ≥ 25 mg/mL
solubility kinetic [13]: > 0.05 mg/mL
half-life [14]: > 1 h
Activity [15]: inactive
Activity [16]: Active
INH (Cytochrome P450 3A4 [17]): > 10 µM
Activity [18]: inactive
Activity (Zaire ebolavirus [19]): 40%
Activity (Zaire ebolavirus [20]): Active
INH (Cytochrome P450 2C19): 3.6 µM
half-life [21]: 0.7 h

CCN(CC)Cc1cc(Nc2ccnc3cc(Cl)ccc23)ccc1O
Activity (HeLa [22]): inactive
inhibition [23]: inactive
Activity (Zaire ebolavirus [24]): Active
Activity (HeLa [25]): Active

NCCCCNc1ccnc2c1ccc1c2ccc2c(NCCCCN)ccnc21
selectivity ratio [1]: > 1
EC90 (Ebolavirus [2]; [29]): 23.5 µM
EC50 (Ebolavirus [2]; [30]): 10 µM
CC50 at 2 h [3]: > 10 µM

OC(CNc1ccnc2c(NCC(O)CN3CCOCC3)ccnc12)CN1CCOCC1 (stereo not given)
EC50 (Ebolavirus [2]): Not Active

c1cc(NCCCCN2CCOCC2)c2nccc(NCCCCN3CCOCC3)c2n1
selectivity ratio [1]: > 11.2
EC90 (Ebolavirus [2]; [29]): 9.9 µM
EC50 (Ebolavirus [2]; [30]): 2.24 µM
CC50 at 2 h [3]: > 25 µM

Nc1ncnc2c(C[C@@H]3N[C@H](CO)[C@@H](O)[C@H]3O)c[nH]c12
Activity (Ebolavirus [26]): 100%
EC50 (Ebolavirus [5]): 3.4 to 11.8 µM

CC(C)COCC(CN(Cc1ccccc1)c1ccccc1)N1CCCC1 (stereo not given) [BEPRIDIL]
Activity (Ebolavirus [27]): 100%

CN[C@H]1CC[C@@H](c2ccc(Cl)c(Cl)c2)c2ccccc21 [SERTRALINE]
Activity (Ebolavirus [28]): 70%

OC(CNc1ccnc2cccnc12)CN1CCOCC1 (stereo not given)
EC50 (Ebolavirus [2]): Not Active

CCN(CC)CCCNc1ccnc2c1ccc1c2ccc2c(NCCN3CCOCC3)ccnc21
selectivity ratio [1]: > 12.6
EC90 (Ebolavirus [2]; [29]): 4.85 µM
EC50 (Ebolavirus [2]; [30]): 0.79 µM
CC50 at 2 h [3]: > 10 µM

CCN(CC)CCNc1ccnc2c(NCCN(CC)CC)ccnc12
selectivity ratio [1]: > 1.8
EC90 (Ebolavirus [2]; [29]): 62.6 µM
EC50 (Ebolavirus [2]; [30]): 14.1 µM
CC50 at 2 h [3]: > 25 µM

CCN(CC)CCCNc1ccnc2c(NCCCN(CC)CC)ccnc12
microsomal CLint [6]: < 23 µL/min/mg
selectivity ratio [1]: > 2
INH (Cytochrome P450 3A4 [7]): > 10 µM
IC50 (Cytochrome P450 2D6): > 10 µM
EC90 (Ebolavirus [2]; [29]): 37.4 µM
EC50 (Ebolavirus [2]; [30]): 4.82 µM
remaining at 1 h [9]: > 85%
CC50 at 2 h [3]: > 10 µM
microsomal CLint [10]: < 23 µL/min/mg
INH (Cytochrome P450 3A4 [11]): > 10 µM
solubility [12]: ≥ 25 mg/mL
solubility kinetic [13]: > 0.05 mg/mL
half-life [14]: > 1 h
INH (Cytochrome P450 3A4 [17]): > 10 µM
INH (Cytochrome P450 2C19): > 10 µM
half-life [21]: > 1 h
